Experimental findings from ChEMBL document CHEMBL1153409, “The identification of novel PLC-gamma inhibitors using virtual high throughput screening” (Bioorg Med Chem, 2009) are described below.

pIC50: −log10 of the molar value. Active and inactive are the calls of the source. The calls are words filed in the database; no cut-off is given here.

Assay [1] has as its target T1, 1-phosphatidylinositol 4,5-bisphosphate phosphodiesterase gamma-2 (Homo sapiens) (UniProt P16885).
T1 sequence (whole entry): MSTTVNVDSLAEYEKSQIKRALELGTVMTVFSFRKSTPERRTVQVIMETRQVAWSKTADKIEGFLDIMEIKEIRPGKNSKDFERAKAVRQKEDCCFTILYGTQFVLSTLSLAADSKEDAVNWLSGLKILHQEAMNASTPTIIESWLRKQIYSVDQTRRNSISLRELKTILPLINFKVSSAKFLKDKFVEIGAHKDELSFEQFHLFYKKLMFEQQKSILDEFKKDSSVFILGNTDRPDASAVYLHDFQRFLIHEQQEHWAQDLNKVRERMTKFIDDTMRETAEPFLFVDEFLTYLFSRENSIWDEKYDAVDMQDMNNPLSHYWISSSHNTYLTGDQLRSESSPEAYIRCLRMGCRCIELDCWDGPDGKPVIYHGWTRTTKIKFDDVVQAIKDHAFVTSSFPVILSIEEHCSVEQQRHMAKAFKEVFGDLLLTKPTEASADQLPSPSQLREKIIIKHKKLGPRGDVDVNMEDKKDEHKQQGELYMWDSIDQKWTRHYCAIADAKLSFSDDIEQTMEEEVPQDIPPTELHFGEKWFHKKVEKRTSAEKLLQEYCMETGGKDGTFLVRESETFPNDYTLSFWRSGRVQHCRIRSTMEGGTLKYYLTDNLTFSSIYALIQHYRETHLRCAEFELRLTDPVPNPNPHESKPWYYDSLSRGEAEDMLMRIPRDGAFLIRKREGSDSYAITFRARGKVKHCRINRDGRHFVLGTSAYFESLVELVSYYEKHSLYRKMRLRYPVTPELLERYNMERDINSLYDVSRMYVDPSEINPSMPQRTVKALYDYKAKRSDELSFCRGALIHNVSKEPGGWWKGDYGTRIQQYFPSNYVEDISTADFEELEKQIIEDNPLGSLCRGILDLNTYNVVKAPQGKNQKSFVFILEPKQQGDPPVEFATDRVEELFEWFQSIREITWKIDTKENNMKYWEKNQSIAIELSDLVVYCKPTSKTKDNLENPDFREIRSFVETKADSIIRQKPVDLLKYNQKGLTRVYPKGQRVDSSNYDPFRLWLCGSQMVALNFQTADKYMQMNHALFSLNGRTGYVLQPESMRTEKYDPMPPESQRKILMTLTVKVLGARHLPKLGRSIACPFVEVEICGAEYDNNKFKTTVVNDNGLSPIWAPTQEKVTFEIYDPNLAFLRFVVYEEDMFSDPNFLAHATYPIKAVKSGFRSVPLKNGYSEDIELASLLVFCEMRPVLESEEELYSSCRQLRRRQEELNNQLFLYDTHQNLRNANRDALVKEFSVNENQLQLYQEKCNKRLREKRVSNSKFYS
In words: Inhibition of recombinant phospholipase C gamma2 expressed in baculovirus infected Sf9 cells at 50 uM using [3H]PIP2 by flashplate biochemical assay. The essentials: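 3H-PIP2 Flashplate assay with His-tagged full-length PLC-γ2 from infected Sf-9 cells. Substrate-coated wells (0.1 µCi/well) incubated with enzyme and compound in Tris/NaCl/CaCl2/EGTA/spermine/deoxycholate buffer, pH 7.4, 5% DMSO, room temperature, typically 30 min. Percent inhibition at 50 µM from two measurements, based on CPM versus control wells.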

Assay [2] addresses T1, 1-phosphatidylinositol 4,5-bisphosphate phosphodiesterase gamma-2 (Homo sapiens). Nature of the assay: Inhibition of phospholipase C gamma2 in human A431 cells assessed as reduction of calcium release after 45 mins by FLIPR assay. It counts as cell-based. Conditions: A-431. The essentials: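 A431 squamous carcinoma cells seeded at 4 × 10^5 per well and kept overnight at 37 °C, 5% CO2. Medium replaced with doubling dilutions of compound in HBSS starting at 100 µM. Calcium 3 dye added with probenecid (2.5 mM final), 45 min at 37 °C, then calcium release read by FLIPR at 37 °C.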

Assay [3] shares this target. In words: Inhibition of phospholipase C gamma2 in human A431 cells assessed as reduction of calcium release at 25 uM after 45 mins by FLIPR assay. It counts as cell-based. Conditions: A-431. The essentials:
(§1)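 A431 cells seeded overnight at 4 × 10^5 per well, then given compound in HBSS. Calcium 3 dye with 2.5 mM probenecid, 45 min at 37 °C, FLIPR read at 37 °C. Scoring was semi-quantitative: any decrease in calcium release at 50 µM scored +, at 25 µM ++.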

The target is the same in assay [4]. In words: Inhibition of phospholipase C gamma2 in human A431 cells assessed as reduction of calcium release at 50 uM after 45 mins by FLIPR assay. The class given is cell-based. Conditions: A-431. The essentials:
as §1

Assay [5] has as its target T2, 1-phosphatidylinositol 4,5-bisphosphate phosphodiesterase gamma-2 (Homo sapiens, UniProt P16885).
T2 sequence (P16885 whole entry): T1 sequence (whole entry)
Nature of the assay: Inhibition of recombinant phospholipase C gamma2 expressed in baculovirus infected Sf9 cells using [3H]PIP2 by flashplate biochemical assay. The essentials:
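Full-length His-tagged PLC-γ2 from baculovirus-infected Sf-9 cells, purified by Talon IMAC. Plates coated 24 h at room temperature with 3H-PIP2 (0.1 µCi/well); enzyme plus inhibitor in 50 mM Tris-HCl, 200 mM NaCl, 100 µM CaCl2, 100 µM EGTA, 100 µM spermine, 0.5 mM deoxycholate, pH 7.4, 5% v/v DMSO final. Scintillation signal loss read at room temperature, typically 30 min; CPM compared with control wells.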

The term inhibition denotes the change of the read-out against control, counted positive when it falls. Take `Cc1ccc2c(c1)N/C(=C\C(=O)c1ccc(Cl)cc1)C(=O)O2`: in assay [1], the inhibition is 100%. Moreover, in assay [2], the GC50 was 22 µM.

As for `COc1ccc(Cl)cc1C(=O)Nc1nc2ccc([N+](=O)[O-])cc2s1`, the inhibition in assay [1] came out at 100%. The “Calcium release inhibition activity at 25 uM” value in assay [3] was “Active”.

On to `O=c1/c(=C/c2ccncc2)sc2n1CN(c1ccc(Cl)cc1)CN=2`, for which the inhibition in assay [1] turned out to be 100%. The GC50 in assay [2] is 15 µM.

Take `Cc1ccc(NC(=O)c2sc3nc4c(cc3c2N)C(=O)CCC4)cc1Cl`: in assay [1], the inhibition worked out at 100%. For the same compound, the GC50 result in assay [2] is “inactive”.

As to `O=C(Nc1ccc(S(=O)(=O)Nc2nccs2)cc1)c1cccs1`, the inhibition in assay [1] worked out at 82%. Also, the GC50 entry in assay [2] was “inactive”.

Take `CCCOc1ccc(-c2nnc(NC(=O)c3cccs3)s2)cc1`: the inhibition in assay [1] was 67%. Moreover, the GC50 entry in assay [2] was “inactive”.

Regarding `O=c1/c(=C/c2ccccc2[N+](=O)[O-])sc2nc(-c3ccc(F)cc3)nn12`, the inhibition in assay [1] turned out to be 100%. Moreover, the GC50 in assay [2] was 15 µM.

For the compound `O=C(Nc1cccc(Cl)c1)Nc1nnc(-c2ccc3c(c2)OCO3)s1`, the “Decrease in calcium release (active/inactive call)” value in assay [4] was “Active”. In addition, the inhibition in assay [1] was found to be 85%.

The pIC50 is −log10 of the IC50, conventionally taken in molar units. As to `O=C(NC(=O)c1ccccc1Cl)Nc1ccc2c(c1)S(=O)(=O)C=C2`, the pIC50 in assay [5] was 5.02. In addition, in assay [2], the GC50 result is “inactive”.

On to `Nc1c(C(=O)Nc2cccc(F)c2)sc2nc(-c3ccc(F)cc3)ccc12`, for which the “Decrease in calcium release (active/inactive call)” value in assay [4] is “Active”. Also, the inhibition in assay [1] worked out at 100%.

Turning to `Clc1cccc(-c2nc(-c3ccc(-c4ccon4)s3)no2)c1`, the pIC50 in assay [5] is 6.00. Besides, the GC50 result in assay [2] is “inactive”.

In the case of `O=C1C2Nc3ccc(Br)cc3C2N=CN1CCc1ccccc1` (centres undefined), the inhibition in assay [1] worked out at 100%. Also, in assay [2], the GC50 entry was “inactive”.

Consider `O=C(Nc1ccc(Cl)cc1)c1cc2cccc([N+](=O)[O-])c2[nH]1`, for which, in assay [5], the pIC50 is 6.00. In addition, the GC50 entry in assay [2] was “inactive”.

In the case of `O=C1NN(c2ccccc2)C(=O)/C1=C/c1coc2ccc(Cl)cc2c1=O`, the inhibition in assay [1] was 27%. For the same compound, in assay [2], the GC50 was determined as 18 µM.

`COc1ccc(S(=O)(=O)n2ccc(-c3ccc4c(c3)CCC(C)(C)O4)n2)cc1`: in assay [5], the pIC50 is 5.52. Further, in assay [2], the GC50 came out at 30 µM.

In the case of `O=C1C2Nc3ccc(Br)cc3C2N=CN1CCc1ccc(F)cc1` (centres undefined), in assay [1], the inhibition was 100%. Further, the GC50 result in assay [2] was “inactive”.

For `Nc1c(C(=O)Nc2cccc(Cl)c2)sc2nc3c(cc12)C(=O)CCC3`, in assay [1], the inhibition was 100%. In addition, the GC50 result in assay [2] is “inactive”.

Consider `O=C(Nc1nc2ccccc2c(=O)s1)c1ccc(Cl)cc1`, for which the pIC50 in assay [5] is 5.70. Further, the GC50 result in assay [2] is “inactive”.

For `CC(=O)c1ccc(Nc2nnc(-c3ccncc3)s2)cc1`, the inhibition in assay [1] is 100%. Also, in assay [3], the “Calcium release inhibition activity at 25 uM” value is “Active”.

As to `O=[N+]([O-])c1cc(-c2nc(-c3ccccn3)no2)cs1`, in assay [5], the pIC50 is 5.70. Besides, the GC50 result in assay [2] is “inactive”.

`CCOc1ccc2c(c1)C1N=CN(Cc3ccccc3)C(=O)C1N2` (centres undefined): the inhibition in assay [1] is 89%. In addition, the GC50 result in assay [2] was “inactive”.

Turning to `O=C(Nc1ccccc1)Nc1nnc(-c2cccs2)s1`, the inhibition in assay [1] came to 100%. Moreover, the GC50 entry in assay [2] is “inactive”.

`Cc1ccc(S(=O)(=O)NC2=NC(=O)/C(=C\c3ccccc3)S2)cc1`: the inhibition in assay [1] amounted to 82%. For the same compound, the GC50 in assay [2] turned out to be 15 µM.

As to `Cc1ccc(NC(=O)c2sc3nc4c(cc3c2N)C(=O)CCC4)cc1`, in assay [1], the inhibition came out at 100%. Moreover, the GC50 entry in assay [2] was “inactive”.

As for `Nc1c(C(=O)Nc2cccc(Cl)c2)sc2nc(-c3cccs3)ccc12`, the “Decrease in calcium release (active/inactive call)” value in assay [4] was “Active”. For the same compound, the inhibition in assay [1] is 100%.

For the compound `O=C(Nc1ccc2oc(=O)ccc2c1)c1ccc(-c2cccc(Cl)c2)o1`, the inhibition in assay [1] came to 100%. Further, the “Calcium release inhibition activity at 25 uM” value in assay [3] is “Active”.

In the case of `COc1ccc(-c2nnc(NC(=O)c3cccs3)s2)cc1`, the inhibition in assay [1] was 100%. Further, in assay [2], the GC50 result was “inactive”.

Consider `N#Cc1ccc(/C=C2/N=C(c3ccccc3)OC2=O)cc1`, for which, in assay [5], the pIC50 was 5.70. In addition, the GC50 entry in assay [2] was “inactive”.

For `O=C(NCCc1ccccc1)c1cc2cccc([N+](=O)[O-])c2[nH]1`, the pIC50 in assay [5] is 6.00. Moreover, the GC50 in assay [2] came to 15 µM.

On to `O=C1C2Nc3ccc(Br)cc3C2N=CN1CCC1=CCCCC1` (centres undefined), for which, in assay [1], the inhibition is 100%. Further, in assay [2], the GC50 entry is “inactive”.

Consider `CCCc1nnc(NC(=O)c2cc([N+](=O)[O-])cc([N+](=O)[O-])c2)s1`, for which the inhibition in assay [1] amounted to 100%. Also, the GC50 result in assay [2] is “inactive”.

Take `O=C1OC(c2ccc([N+](=O)[O-])cc2)=N/C1=C/c1cccs1`: the “Decrease in calcium release (active/inactive call)” value in assay [4] was “Active”. Also, the pIC50 in assay [5] is 4.92.

As to `COc1ccc2[nH]c(C(=O)Nc3nc4ccccc4s3)cc2c1`, the pIC50 in assay [5] is 5.30. In addition, in assay [2], the GC50 entry was “inactive”.

Consider `Cc1ccc(/C=C2\C(=O)NC(=O)N(c3ccc(Cl)cc3)C2=O)s1`, for which the inhibition in assay [1] is 6%. Further, the GC50 in assay [2] was determined as 5 µM.

With `COc1ccc(-c2cc3nnc(-c4ccccc4)nc3s2)cc1`, the pIC50 in assay [5] was 5.40. Also, in assay [2], the GC50 entry is “inactive”.

Take `O=S(=O)(Oc1ccc(-c2cnc3ccccc3n2)cc1)c1ccccc1`: in assay [1], the inhibition worked out at 100%. The “Calcium release inhibition activity at 25 uM” value in assay [3] is “Active”.

With `COc1ccc2c(c1)C1N=CN(CCc3c[nH]c4ccccc34)C(=O)C1N2` (centres undefined), the “Decrease in calcium release (active/inactive call)” value in assay [4] was “Active”. For the same compound, in assay [1], the inhibition was determined as 89%.
